Activity calls are given as the source filed them. The calls are words filed in the database; no cut-off is given here.
Tests used:
HT-1080 [1] = experiment: Induction of pro-caspase 3 cleavage in human HT1080 cells; format: functional, cell-based
In short: (§1)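 Cells either untreated, given staurosporine, or given erastin for 6–10 h, then lysed in HEPES pH 7.4 buffer with phosphatase and protease inhibitors. Lysates run on SDS-PAGE, blotted to PVDF, probed with antibodies detecting active caspase-3, with actin as loading control. Bands read on infrared imager.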

HeLa = experiment: Induction of pro-caspase 3 cleavage in human HeLa cells; format: functional, cell-based; in short: as §1
BJ [2] = experiment: Induction of cell death in human BJ cells expressing TERT, LT, ST and RAS G12V mutant genes in presence of U0126 by trypan blue exclusion method; format: functional, cell-based
In short: (§2)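 BJ-TERT/LT/ST/RASV12 cells were co-treated for 48 h with 1.5 µM erastin plus 20 µM U0126, 10 µM MEK inhibitor I or 50 µM MEK1/2 inhibitor. Viability was measured by automated Trypan blue exclusion of trypsinized cells resuspended in growth medium; n = 2 or 3.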

HT-1080 [3] = experiment: Induction of cell death in human HT1080 cells in presence of MEK inhibitor 2 by trypan blue exclusion method; format: functional, cell-based
A673 [4] = experiment: Induction of PARP1 cleavage in human A673 cells; format: functional, cell-based
In short: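 Cells were left untreated or given staurosporine or erastin for 6 or 8 h. Lysates were analysed by western blot for full-length and cleaved PARP1, with actin as loading control.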

HT-1080 [5] = experiment: Induction of cell death in human HT1080 cells in presence of U0126 by trypan blue exclusion method; format: functional, cell-based
SK-LMS-1 = experiment: Induction of cell death in human SKLMS1 cells; format: functional, cell-based
A673 [6] = experiment: Induction of pro-caspase 3 cleavage in human A673 cells; format: functional, cell-based; in short: as §1
[7] = molecular target: T1, Mitogen-activated protein kinase; ERK1/ERK2 (Homo sapiens) (UniProt P27361+P28482); experiment: Effect on ERK1/2 phosphorylation in human […] cells by Western blot; format: cell-based; conditions: SK-N-MC
In short: (§3)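 Washed cells were lysed in pH 7.4 HEPES buffer containing orthovanadate, NaF, pyrophosphate, β-glycerophosphate and protease inhibitors. Lysates were run on SDS-PAGE, transferred to PVDF and blocked 1 h at room temperature. Blots were probed with a multiplex phospho-signalling antibody cocktail and read by infrared fluorescence scanning.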

BJ [8] = experiment: Effect on intracellular oxidative species in TERT expressing human BJ cells at 4.6 uM; format: functional, cell-based
In short: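 Cells seeded at 3 × 10^5 per 60 mm dish were grown overnight, then exposed to 4.6 erastin for 2–12 h; H2O2 for 5 min served as positive control. Cells were loaded with H2DCF-DA for 10 min, trypsinized, PBS-washed and stained with propidium iodide. Read-out was flow cytometry as percent of cells with DCF fluorescence in gate M1; n = 2.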

[9] = Induction of cell death in human A431NS cells; format: functional
C-33-A = experiment: Induction of cell death in human C33A cells; format: functional, cell-based
HT-1080 [10] = experiment: Induction of cell death in human HT1080 cells; format: functional, cell-based
BJ [11] = experiment: Induction of pro-caspase 3 cleavage in human BJ cells expressing TERT, LT, ST and RAS G12V mutant genes; format: functional, cell-based; in short: as §1
BJ [12] = experiment: Induction of cytochrome c release in mitochondrial fraction of human BJ cell expressing TERT, LT, ST and RAS G12V mutant genes at 20 ug/ml; format: functional, cell-based
In short: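 BJ-TERT/LT/ST/RASV12 cells seeded 3 × 10^6 per dish, incubated overnight at 37 °C, 5% CO2, then exposed to erastin 20 µg/ml for 6–26 h. Fractionated on ice by needle lysis: nuclei spun out at 400g, mitochondria pelleted at 10,500g. Cytochrome c detected by western blot in cytosolic and mitochondrial fractions.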

[13] = molecular target: Non-selective voltage-gated ion channel VDAC2 (Homo sapiens, UniProt P45880); experiment: Binding affinity to human VDAC2
BJ [14] = experiment: Prevention of induction of cell death in human BJ cells expressing TERT, LT, ST and RAS G12V mutant genes cells after 24 hrs in presence of beta-carotene; format: functional, cell-based
In short: (§4)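 BJ-TERT/LT/ST/RASV12 cells treated 24 h with erastin across roughly 1–2.5 µM, together with DMSO or an antioxidant (α-tocopherol, BHT or β-carotene). Viability read afterwards.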

SK-N-MC = experiment: Induction of cell death in human SK-N-MC cells; format: functional, cell-based
U2OS = experiment: Induction of cell death in human U2OS cells; format: functional, cell-based
[15] = molecular target: T1, Mitogen-activated protein kinase; ERK1/ERK2 (Homo sapiens); experiment: Effect on ERK1/2 phosphorylation in human EWS502 cells by Western blot; format: cell-based; in short: as §3
HT-1080 [16] = experiment: Induction of cell death in human HT1080 cells in presence of PD-98059 by trypan blue exclusion method; format: functional, cell-based
[17] = Induction of cell death in human SKUT cells; format: functional, cell-based
HOS = experiment: Induction of cell death in human HOS cells; format: functional, cell-based
U-937 = experiment: Induction of cell death in human U937 cells; format: functional, cell-based
HT-1080 [18] = experiment: Induction of cell death in human HT1080 cells in presence of MEK 1/2 inhibitor by trypan blue exclusion method; format: functional, cell-based
BJ [19] = experiment: Induction of cell death in human BJ cells expressing TERT, LT, ST and RAS G12V mutant genes cells in presence of MEK inhibitor 2 by trypan blue exclusion method; format: functional, cell-based
SJSA-1 = experiment: Induction of cell death in human SJSA1 cells; format: functional, cell-based
BJ [20] = experiment: Induction of cell death in human BJ cells expressing TERT, LT, ST and RAS G12V mutant genes in presence of MEK inhibitor by trypan blue exclusion method; format: functional, cell-based; in short: as §2
LNCaP = experiment: Induction of cell death in human LNCaP cells; format: functional, cell-based
[21] = Induction of cell death in human MX2 cells; format: functional, cell-based
HT-1080 [22] = experiment: Suppression of induction of cell death in human HT1080 cells at […] by Alamar Blue assay in presence of butylated hydroxytoluene; format: functional, cell-based
[23] = molecular target: T1, Mitogen-activated protein kinase; ERK1/ERK2 (Homo sapiens); experiment: Effect on ERK1/2 phosphorylation in human SW872 cells by Western blot; format: cell-based; in short: as §3
[24] = Induction of cell death in human Hs925.T cells; format: functional, cell-based
BJ [25] = experiment: Prevention of induction of cell death in human BJ cells expressing TERT, LT, ST and RAS G12V mutant genes cells after 24 hrs in presence of butylated hydroxytoluene; format: functional, cell-based; in short: as §4
SVR = experiment: Induction of cell death in human SVR cells; format: functional, cell-based
[26] = Induction of cell death in human Hs51.T cells; format: functional, cell-based

T1 sequence (P27361 whole entry, looked up): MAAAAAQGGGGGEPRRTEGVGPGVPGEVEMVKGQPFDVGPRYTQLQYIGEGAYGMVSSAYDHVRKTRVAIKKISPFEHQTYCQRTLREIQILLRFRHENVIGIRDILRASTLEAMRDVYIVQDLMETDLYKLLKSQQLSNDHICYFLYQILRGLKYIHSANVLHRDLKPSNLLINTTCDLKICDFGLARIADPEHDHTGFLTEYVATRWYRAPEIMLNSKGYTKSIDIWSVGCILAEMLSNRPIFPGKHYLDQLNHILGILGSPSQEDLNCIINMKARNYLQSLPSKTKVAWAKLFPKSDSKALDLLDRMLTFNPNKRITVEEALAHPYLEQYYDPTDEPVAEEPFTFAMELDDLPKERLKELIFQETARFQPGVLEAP
T1 sequence (P28482 whole entry, looked up): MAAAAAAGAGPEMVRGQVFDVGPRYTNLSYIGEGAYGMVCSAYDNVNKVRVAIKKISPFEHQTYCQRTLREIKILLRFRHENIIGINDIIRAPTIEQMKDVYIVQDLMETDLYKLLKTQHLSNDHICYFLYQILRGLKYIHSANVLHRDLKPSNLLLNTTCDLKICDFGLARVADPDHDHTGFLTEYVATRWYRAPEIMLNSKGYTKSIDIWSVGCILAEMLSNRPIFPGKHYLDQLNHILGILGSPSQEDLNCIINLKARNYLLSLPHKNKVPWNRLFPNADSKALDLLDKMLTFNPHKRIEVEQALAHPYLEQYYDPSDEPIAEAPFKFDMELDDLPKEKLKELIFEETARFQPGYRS
Chain of Non-selective voltage-gated ion channel VDAC2 (P45880 whole entry): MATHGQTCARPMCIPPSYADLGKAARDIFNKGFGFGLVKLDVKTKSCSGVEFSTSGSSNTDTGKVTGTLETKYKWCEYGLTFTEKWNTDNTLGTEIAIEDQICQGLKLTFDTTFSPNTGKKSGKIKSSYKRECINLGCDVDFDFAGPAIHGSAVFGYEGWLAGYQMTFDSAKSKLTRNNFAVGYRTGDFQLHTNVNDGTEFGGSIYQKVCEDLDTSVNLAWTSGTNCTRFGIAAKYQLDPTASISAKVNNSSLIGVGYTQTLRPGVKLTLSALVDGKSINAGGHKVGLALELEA

CCOc1ccccc1-n1c(C(C)N2CCN(C(=O)COc3ccc(Cl)cc3)CC2)nc2ccccc2c1=O (stereo not given) [ERASTIN]
Activity (HT-1080 [1]): inactive
Activity (HeLa): inactive
IC50 (BJ [2]): 31.2 µM
IC50 (HT-1080 [3]): 1.3 µM
Activity (A673 [4]): inactive
IC50 (HT-1080 [5]): 3.4 µM
Activity (SK-LMS-1): 100%
EC50 (SK-LMS-1; Homo sapiens, SK-LMS-1): 6 µM
Activity (A673 [6]): inactive
Activity [7]: 0.05 a.u.
Activity (BJ [8]): inactive
Activity [9]: 0%
Activity (C-33-A): 21%
EC50 (C-33-A; Homo sapiens, C-33-A): 0.6 µM
Activity (HT-1080 [10]): 98%
EC50 (HT-1080 [10]; Homo sapiens, HT-1080): 2 µM
Activity (BJ [11]): inactive
Activity (BJ [12]): inactive
Kd [13]: 0.112 µM
Activity (BJ [14]): Active
Activity (SK-N-MC): 95%
EC50 (SK-N-MC; Homo sapiens, SK-N-MC): 10 µM
Activity (U2OS): 96%
EC50 (U2OS; Homo sapiens, U2OS): 6 µM
Activity [15]: 0.12 a.u.
IC50 (HT-1080 [16]): 1 µM
Activity [17]: 73%
EC50 ([17]; Homo sapiens, SKUT): 4 µM
Activity (HOS): 100%
EC50 (HOS; Homo sapiens, HOS): 17 µM
Activity (U-937): 73%
EC50 (U-937; Homo sapiens, U-937): 10 µM
IC50 (HT-1080 [18]): 6 µM
IC50 (BJ [19]): 0.9 µM
Activity (SJSA-1): 100%
EC50 (SJSA-1; Homo sapiens, SJSA-1): 12 µM
IC50 (BJ [20]): 2.6 µM
Activity (LNCaP): 32%
EC50 (LNCaP; Homo sapiens, LNCaP): 6 µM
Activity [21]: 71%
EC50 ([21]; Homo sapiens, MX2): 18 µM
Activity (HT-1080 [22]): Active
Activity [23]: 0.12 a.u.
Activity [24]: 83%
EC50 ([24]; Homo sapiens): 17 µM
Activity (BJ [25]): Active
Activity (SVR): 20%
EC50 (SVR; Mus musculus, SVR): 2.5 µM
Activity [26]: 88%
EC50 ([26]; Homo sapiens): 12 µM
